Shown are actives, neighbours in structure and some others; about 2.1% of the full set was active somewhere.
CXCR6 inh – blocks human CXCR6 beta-arrestin recruitment | 360,000 tested, 0.36% active | inhibition, % at 20 µM | CHO-K1 PathHunter CXCR6 beta-arrestin, luminescence | AID 602244 | O00574; in the data active = inhibition above about 34%, passing the limit was not always enough;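 also: antagonist mode with CXCL16 agonist at 10 nM final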
Target sequence (O00574 whole entry, looked up): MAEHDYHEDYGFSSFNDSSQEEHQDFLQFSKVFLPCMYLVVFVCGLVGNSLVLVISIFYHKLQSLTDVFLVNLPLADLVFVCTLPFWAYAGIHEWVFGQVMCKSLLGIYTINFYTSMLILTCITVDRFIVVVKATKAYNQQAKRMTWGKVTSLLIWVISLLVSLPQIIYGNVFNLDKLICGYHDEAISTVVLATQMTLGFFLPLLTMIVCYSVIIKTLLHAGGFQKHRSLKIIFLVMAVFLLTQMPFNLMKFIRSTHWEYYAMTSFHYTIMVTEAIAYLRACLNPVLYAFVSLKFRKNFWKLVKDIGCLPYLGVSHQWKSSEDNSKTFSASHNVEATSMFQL
CCR6 antagonist – blocks CCL20-driven beta-arrestin recruitment at human CCR6; P51684; AID 493098; inhibition, % at 20 µM; 340,000 tested, 0.49% active; CHO-K1 CCR6 PathHunter beta-arrestin, luminescence, CCL20-stimulated;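 active = compounds whose inhibition of the agonist-driven luminescence signal at 20 µM reaches about 50%, limit read from the data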;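 also: cells stimulated with CCL20 at 14 nM final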
EBI2 block – EBI2 (human) antagonism. P32249. EBI2 beta-arrestin recruitment, luminescence, 7a,25-OHC stimulated. inhibition, % at 5 µM. 360,000 tested, 0.81% active; in the data active = inhibition above about 38%;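 also: enzyme fragment complementation signal reports receptor beta-arrestin coupling in cells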
Target sequence (P32249 whole entry, looked up, the tested form may be a part): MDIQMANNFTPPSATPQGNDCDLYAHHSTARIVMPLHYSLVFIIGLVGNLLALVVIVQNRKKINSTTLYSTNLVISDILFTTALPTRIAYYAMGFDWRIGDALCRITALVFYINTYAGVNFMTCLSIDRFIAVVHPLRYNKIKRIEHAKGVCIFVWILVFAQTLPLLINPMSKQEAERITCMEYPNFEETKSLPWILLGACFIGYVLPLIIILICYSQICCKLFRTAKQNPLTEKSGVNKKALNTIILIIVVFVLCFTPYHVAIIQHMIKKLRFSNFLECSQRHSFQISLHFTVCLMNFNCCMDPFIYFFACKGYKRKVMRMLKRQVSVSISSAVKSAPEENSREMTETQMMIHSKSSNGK
HTR2A ag – agonists of mouse serotonin 5-HT2A receptor (HTR2A) | AID 624169 | activation, % at 7.6 µM | 360,000 tested, 0.66% active | P35363 | CHO-K1 mHTR2A beta-arrestin complementation, luminescence; percent of 30 µM serotonin response;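 active = activation above a run cutoff, the mean activation of all tested compounds plus 3 SD, cut at about 14% in these data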
APJ antagonist – antagonists of human APJ apelin receptor; P35414; CHO-K1 APJ beta-arrestin complementation, luminescence; inhibition, % at 20 µM; 330,000 tested, 0.32% active; AID 2521;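 active = inhibition above about 40% at 20 µM, limit read from the data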;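 also: cells challenged with 10 nM apelin-13 agonist together with compound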
APJ ag – APJ receptor agonism; activation, % at 20 µM; CHO-K1 APJ PathHunter beta-arrestin, luminescence; 0% DMSO wells, 100% apelin; P35414; 330,000 tested, 0.11% active; AID 2520;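 active = activation more than six SD over the plate average, tested at 20 µM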
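Test system: CHO-K1 APJ beta-arrestin complementation cell line. Amount: cell density 1000 per well. Controls: DMSO negative, 10 nM Apelin-13 positive. Signal: luminescent beta-gal fragment complementation, chemiluminescent substrate. Read-out basis: agonist-driven arrestin binding to APJ. Timing: compound stimulation 90 min at 25 °C, detection 60 min.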
EBI2 antag conf – EBI2 (human) antagonism, single concentration confirmation. shares compounds with EBI2 block. EBI2 beta-arrestin luminescence, 7a,25-OHC antagonism. inhibition, % at 5 µM. 2,400 tested, 29% active. AID 651997;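 active = inhibition of at least 50%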
EBI2 agonist – EBI2 agonism counter-screen; activation, % at 5 µM; EBI2-expressing cells, agonist mode, luminescence, 60 min; 0% vehicle, 100% 7α,25-dihydroxycholesterol control; 2,400 tested, under 10 active; shares compounds with EBI2 block;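 active = activation of at least 50%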
bGal counter – beta-galactosidase inhibition counter-screen; shares compounds with EBI2 block; purified beta-galactosidase, luminescent Galacton Star, 15 min; inhibition, % at 5 µM; 2,400 tested, 1% active; AID 652176;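 active = replicate-average signal at least 3 plate SD below neutral wells, shown as high inhibition, flagging enzyme-inhibiting false positives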;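 also: higher means stronger loss of beta-gal luminescence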
Each line names hits and unclear results; the compound was inactive in the other large screens (follow-up assays come after a bar, where shown).

COc1ccc(N(CC(=O)NCCOc2ccccc2)S(=O)(=O)c2ccc(C)cc2)cc1	EBI2 block 86.6 | EBI2 antag conf 63.8 | EBI2 agonist inactive | bGal counter inactive
Nc1[nH]nc2ncc3cc4ccccc4nc3c12	none
COc1ccc(-c2cc(-c3ccc(OC)cc3)c(C#N)c(SC)n2)cc1	none
O=C(c1cc2cc(F)ccc2[nH]1)N1CCN(Cc2ccc3c(c2)OCO3)CC1	EBI2 block 92.9 | EBI2 antag conf 79.3 | EBI2 agonist inactive | bGal counter inactive
CSc1ccc(/C=N/N2CCN(Cc3ccc(Cl)cc3)CC2)cc1	none
O=C(COC(=O)c1cc(S(=O)(=O)N2CCCCC2)ccc1N1CCOCC1)c1ccccc1Cl	EBI2 block 48.1 (no result: CCR6 antagonist, APJ antagonist, APJ ag) | EBI2 antag conf 65.0 | EBI2 agonist inactive | bGal counter inactive
CC(NC(=O)/C=C/c1ccc(Br)cc1)c1ccccc1 (stereo unspecified)	EBI2 block 44 | EBI2 antag conf inactive | EBI2 agonist inactive | bGal counter inactive
Cc1cc(OCC(=O)N(C)Cc2ccccc2)cc(C)c1Cl	EBI2 block 87.0 | EBI2 antag conf 65.2 | EBI2 agonist inactive | bGal counter inactive
O=C(/C=C/c1cccc(F)c1)N1CCN(c2ncccn2)CC1	EBI2 block 90.4 | EBI2 antag conf 69.0 | EBI2 agonist inactive | bGal counter inactive
CCCCn1nnnc1C(c1cc2ccccc2o1)N1CCN(C/C=C/c2ccccc2)CC1 (stereo unspecified)	EBI2 block 62 (no result: CCR6 antagonist, APJ antagonist, APJ ag) | EBI2 antag conf inactive | EBI2 agonist inactive | bGal counter inactive
Cc1cccc(N2CCN(C(=O)NCc3ccc(F)cc3)CC2)c1C	EBI2 block 58 | EBI2 antag conf inactive | EBI2 agonist inactive | bGal counter inactive
COc1ccc(OC)c(S(=O)(=O)N2CCN(c3ccccc3)CC2)c1	none
CCOc1cc(/C=N/NC(=O)c2nnn(-c3nonc3N)c2C)ccc1OCc1ccc(F)cc1	EBI2 block 52.4 | EBI2 antag conf inactive | EBI2 agonist inactive | bGal counter inactive
COc1ccc(C(=O)c2[nH]c(N)c(C(=O)NCCc3c[nH]c4ccccc34)c2-c2ccc(OC)c(OC)c2)cc1	none (no result: CCR6 antagonist, APJ antagonist, APJ ag)
COCCOC(=O)c1c(NC(=O)CN2CCCc3ccccc32)sc(C(N)=O)c1C	EBI2 block 75.9 | EBI2 antag conf inactive | EBI2 agonist inactive | bGal counter inactive
O=[N+]([O-])c1ccc(N2CCC(=NOCc3ccc(Cl)cc3)CC2)cc1	EBI2 block 52.9 | EBI2 antag conf inactive | EBI2 agonist inactive | bGal counter inactive
CN1C(=O)/C(=C/c2ccccc2Cl)Sc2ccc(C(=O)NCc3cccnc3)cc21	none
O=S(=O)(c1ccc(NC(=S)NN=C(Cc2ccccc2)Cc2ccccc2)cc1)N1CCOCC1	EBI2 block 46 | EBI2 antag conf inactive | EBI2 agonist inactive | bGal counter inactive
COc1ccc(NC(=O)c2sc(SC)nc2N)cc1	none
CC1(C)O[C@@H]2C[C@H]3[C@@H]4CCC5=CC(=O)CC[C@]5(C)[C@@]4(F)[C@@H](O)C[C@]3(C)[C@]2(C(=O)CCl)O1	none
COc1cccc(Nc2nc(C(N)CCc3ccccc3)cs2)n1 (stereo unspecified)	none (no result: CCR6 antagonist, APJ antagonist, APJ ag)
O=C(NCc1ccccc1)c1cccc(OCC(=O)N2CCN(C(=O)c3ccco3)CC2)c1	none
CN(C)c1nc(/C=C(\C#N)C(N)=O)c(Cl)n1-c1ccc(F)cc1	none
O=C(COc1ccc(Br)cc1)c1ccc2c(c1)CCCC2	EBI2 block 75 | EBI2 antag conf inactive | EBI2 agonist inactive | bGal counter inactive
Cc1ccc(CNC(=O)c2ccc(N3CCc4ccccc43)c([N+](=O)[O-])c2)cc1	EBI2 block 37.4 | EBI2 antag conf inactive | EBI2 agonist inactive | bGal counter inactive
Cc1ccccc1CSCCNC(=O)COc1ccc(Cl)cc1	EBI2 block 55 | EBI2 antag conf inactive | EBI2 agonist inactive | bGal counter inactive
Fc1cccc(Cc2c(C3CCCCC3)nc3c4ccccc4ccn23)c1	none (no result: CCR6 antagonist, APJ antagonist, APJ ag)
COc1ccc(-c2csc(N(CC(C)C)C(=O)c3ccco3)n2)cc1	EBI2 block 44 | EBI2 antag conf inactive | EBI2 agonist inactive | bGal counter inactive
C[C@@H]1CN[C@@H](CCO)/C1=C\c1ccccc1	none (no result: APJ antagonist, APJ ag)
CCOc1ccc(S(=O)(=O)N2CCN(C(=O)Cc3n[nH]c(=O)c4ccccc34)CC2)cc1	none
Cc1cc(C)c2cc(C#N)c(NCCCNC(=O)c3cccnc3)nc2c1	none (no result: CCR6 antagonist, APJ antagonist, APJ ag)
CCN(CC)CCSc1nnc2c3cc(F)ccc3n(Cc3ccccc3)c2n1	EBI2 block 56 | EBI2 antag conf inactive | EBI2 agonist inactive | bGal counter inactive
CC(Sc1nc2cc([N+](=O)[O-])ccc2n1-c1ccc(F)cc1)C(=O)NCc1ccc2c(c1)OCO2 (stereo unspecified)	EBI2 block 54.2 | EBI2 antag conf inactive | EBI2 agonist inactive | bGal counter inactive
Cc1ccc(NC(=O)CSc2nnc(COc3ccccc3F)n2N)cc1S(=O)(=O)N1CCOCC1	none (no result: APJ antagonist, APJ ag)
CCOC(=O)N1CCN(C(=O)COc2ccc(Cl)c(C)c2)CC1	EBI2 block 86 | EBI2 antag conf 54 | EBI2 agonist inactive | bGal counter inactive
CC(C)Nc1ncnc2c1ncn2[C@H]1CN(Cc2ccc(Cl)cc2)C[C@@H](CO)O1	EBI2 block 74 (no result: CCR6 antagonist, APJ antagonist, APJ ag) | EBI2 antag conf 88 | EBI2 agonist inactive | bGal counter inactive
COc1ccc2ccc(C(C)(C(C)=O)C(=O)OC(C)C)cc2c1 (stereo unspecified)	none
CCCCCCCC(=O)C(C)C(=O)N(C)[C@H](Cc1ccc(OC)cc1)C(=O)N(C)[C@H](C(N)=O)C(C)C (stereo partly specified)	none
CC(=NNc1nc2ccccc2o1)c1cc2ccccc2cn1	none (no result: APJ antagonist, APJ ag)
Cc1ccc2nc(-c3ccc(C#N)cc3)c(Cc3ccccc3C(F)(F)F)n2c1	EBI2 block 47 (no result: CCR6 antagonist, APJ antagonist, APJ ag) | EBI2 antag conf inactive | EBI2 agonist inactive | bGal counter inactive
Cc1ccc([C@H]2C[C@H](n3cc(-c4ccc(F)cc4)nn3)[C@@H](O)CN2C(=O)C2CCCCC2)cc1	none (no result: CCR6 antagonist, APJ antagonist, APJ ag)
CCNc1c(NC(=O)c2ccc3c(c2)OCO3)c(=O)oc2ccccc12	none
COc1cccc(C(c2nnnn2C2CCCCC2)N2CCN(C/C=C/c3ccccc3)CC2)c1OC (stereo unspecified)	none (no result: CCR6 antagonist, APJ antagonist, APJ ag)
Cc1ccc(/C=C/C(=O)N2CCN(c3cccc(C(F)(F)F)c3)CC2)cc1	EBI2 block 83.1 | EBI2 antag conf 76.1 | EBI2 agonist inactive | bGal counter inactive
C[C@@H]1CN([C@@H](C)CO)C(=O)CCCn2nncc2CO[C@H]1CN(C)Cc1ccc(Oc2ccccc2)cc1	none (no result: CCR6 antagonist, APJ antagonist, APJ ag)
